4 compounds from PMC3058505 (Hepatology (Baltimore, Md.), 2010) can be followed below.

Counter-ions that a name gives are not always drawn.

For data set [1], the system named is HCV NS5A and core protein in NS or FL replicons. Kind of data set: Western blot of HCV proteins in NS and FL replicons. The class given is cell-based, hepatitis C virus. The note with it: biliverdin 20 µM, BR 200 µM or FeCl2 100 µM for 24 h; both replicon lines. The procedure, abridged:
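Log-phase NS (Huh5-15) or FL (Huh7.5 Con1) replicon cells were treated for 24 h. BV and BR were dissolved in 0.2 N NaOH, with vehicle controls. Cells were then lysed and analysed by Western blot with enhanced chemiluminescence detection. Band intensities were quantified by densitometry.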
(A western blot detects proteins with antibodies after separation by electrophoresis.)

Data set [2] deals with replicon cells. Description: Proliferation and cytotoxicity assays. The class given is cell-based, human. The following applies: medium containing 5 or 10% FBS.
The target in data set [3] is HCV NS3/4A protease (recombinant) (Hepatitis C virus genotype 1b, UniProt O92972). Kind of data set: SensoLyte 620 HCV Protease Assay with recombinant NS3/4A protease. The class given is biochemical.
HCV NS3/4A protease (recombinant), sequence (O92972 1013-1207, looked up, natural form): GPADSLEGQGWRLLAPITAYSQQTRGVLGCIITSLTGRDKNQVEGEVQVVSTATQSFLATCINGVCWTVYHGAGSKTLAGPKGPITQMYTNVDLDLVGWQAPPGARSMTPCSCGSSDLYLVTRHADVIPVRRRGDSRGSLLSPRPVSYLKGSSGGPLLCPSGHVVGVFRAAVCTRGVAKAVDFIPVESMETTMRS
For data set [4], the system named is HCV replication in FL or NS replicons. The format is cell-based, hepatitis C virus. The following applies: 50 or 100 µM BV overnight with α-interferon. The essentials:
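Cell lines were Huh7.5 cells with full-length Con1 replicons (FL) and Huh5-15 cells with subgenomic replicons (NS). They received α-interferon alone or with BV. BV was dissolved in 0.2 N NaOH, and controls got the same NaOH volume. HCV RNA was measured by real-time RT-PCR using the comparative cycle threshold (ΔCT) method. Values are mean ± SEM of 3 determinations per point.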

Data set [5] concerns the target endogenous NS3/4A protease from replicon microsomes (Hepatitis C virus genotype 1b, UniProt Q9WMX2). The class given is biochemical.
Data set [6] deals with J6/JFH infectious HCV in Huh7.5 cells. Kind of data set: J6/JFH HCV infection of Huh7.5 cells. The note with it: BV 20–200 µM, 72 h; HCV polyvalent sera immunoreactivity and HCV RNA. The class given is cell-based, hepatitis C virus. The procedure, abridged: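 Huh7.5 cells were inoculated with infectious J6/JFH HCV and passed. They were then treated with BV at 0, 20 or 200 µM for 72 h. Cells were fixed in absolute methanol, washed in PBS and stained with genotype 2A polyvalent human serum. Detection used an anti-human alkaline phosphatase conjugate and photomicroscopy. HCV RNA was measured by ΔCT real-time RT-PCR, 3–5 determinations per group, mean ± SEM.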

The subject of data set [7] is HCV replication in Huh5-15NS replicon. Kind of data set: HCV replication in non-structural. The following applies: for Relative [HCV] [ΔCΤ]: Huh5-15NS, control = 1.0. The class given is cell-based, hepatitis C virus. The procedure, abridged: (§1)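 Log-phase replicon cells were incubated overnight with hemin (0, 5, 10 or 20 µM) or control vehicle. Cells were Huh7.5FL (full-length Con1) or Huh5-15NS (subgenomic). Relative HCV RNA was found by real-time RT-PCR with the comparative cycle threshold (ΔCT) method and normalised to vehicle control = 1.0. Each value is the mean of four determinations.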

The subject of data set [8] is HCV replication in Huh7.5FL Con1 replicon. Kind of data set: HCV replication in full-length. The class given is cell-based, hepatitis C virus. The note with it: for Relative [HCV] [ΔCΤ]: Huh7.5FL, control = 1.0. The essentials: as §1

endogenous NS3/4A protease from replicon microsomes, sequence (Q9WMX2 1027-1657): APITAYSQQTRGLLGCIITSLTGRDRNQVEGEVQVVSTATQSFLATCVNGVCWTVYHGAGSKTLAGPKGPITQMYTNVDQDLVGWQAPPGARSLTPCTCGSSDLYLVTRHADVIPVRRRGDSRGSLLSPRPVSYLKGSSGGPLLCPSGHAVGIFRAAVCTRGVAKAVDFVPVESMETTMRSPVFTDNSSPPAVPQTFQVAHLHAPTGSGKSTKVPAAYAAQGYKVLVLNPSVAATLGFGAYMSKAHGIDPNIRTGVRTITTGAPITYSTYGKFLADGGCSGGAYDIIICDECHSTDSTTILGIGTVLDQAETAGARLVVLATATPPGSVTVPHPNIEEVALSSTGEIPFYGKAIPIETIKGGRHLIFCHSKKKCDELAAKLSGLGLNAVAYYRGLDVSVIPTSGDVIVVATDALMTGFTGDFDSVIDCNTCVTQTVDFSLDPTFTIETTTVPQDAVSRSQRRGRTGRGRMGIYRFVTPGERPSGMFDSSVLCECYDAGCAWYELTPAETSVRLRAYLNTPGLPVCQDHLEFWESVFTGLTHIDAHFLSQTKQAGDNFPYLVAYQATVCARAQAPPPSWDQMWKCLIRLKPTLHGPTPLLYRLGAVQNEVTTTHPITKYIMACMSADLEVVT
endogenous NS3/4A protease from replicon microsomes, sequence (Q9WMX2 1658-1711): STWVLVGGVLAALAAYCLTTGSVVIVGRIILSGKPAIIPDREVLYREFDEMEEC

Consider `C=CC1=C(C)/C(=C/c2[nH]c(Cc3[nH]c(/C=C4\NC(=O)C(C)=C4C=C)c(C)c3CCC(=O)O)c(CCC(=O)O)c2C)NC1=O` [BR, bilirubin], for which, in data set [1], the “Effect on HCV protein expression by Western blot” value (from here on “Effect on HCV protein expression”) was “decreased NS5A”. In data set [2], the “Effect on cellular proliferation or toxicity” value is on record as “no effect”.
Broadly, the Ki is a measure of affinity in units of concentration, obtained from inhibition or displacement. For `C=CC1=C(C)/C(=C/C2=NC(=C\c3[nH]c(/C=C4\NC(=O)C(C)=C4C=C)c(C)c3CCC(=O)O)/C(CCC(=O)O)=C2C)NC1=O` [Biliverdin, biliverdin-IX-α hydrochloride], the Ki in data set [3] is 600 nM. The “Mode of inhibition of NS3/4A protease” value in data set [3] (Lineweaver-Burk plots) is “mixed competitive and non-competitive inhibition”. Also, the “Effect of BV combined with #25346 on protease activity” value in data set [3] (assays in the presence of both BV and #25346) is “additive effect”. Further, in data set [4], the “Effect on α-interferon antiviral activity” value is “clear additive effect”. Moreover, the “Effect on HCV protein expression” value in data set [1] is “decreased NS5A”. In addition, in data set [2], the “Effect on cellular proliferation or toxicity” value is “no effect”. In addition, in data set [5], the “Inhibition of endogenous NS3/4A protease” value was “potently inhibited”. Also, the “Effect on Huh7.5 cell infection with J6/JFH” value in data set [6] was “markedly decreased”.
In the case of hemin [Heme], the “Relative [HCV] [ΔCΤ]” value in data set [7] (heme 5 uM overnight) is reported as 0.27; in data set [7] (heme 10 uM overnight), 0.09; in data set [7] (heme 20 uM overnight), 0.03; in data set [8] (heme 5 uM overnight), 0.22; in data set [8] (heme 10 uM overnight), 0.08; in data set [8] (heme 20 uM overnight), 0.04. In addition, the “Lowest level at which antiviral effect is apparent” value amounted to 5 µM in data set [7] (NS replicon, overnight incubation with hemin) and 5 µM in data set [8] (FL replicon, overnight incubation with hemin).
Take `[Cl][Fe][Cl]` [FeCl2]: the “Effect on HCV protein expression” value in data set [1] was “decreased NS5A and core protein”.
